Data published in ChEMBL document CHEMBL1124227, “Effects of sulfur-containing analogues of stearic acid on growth and fatty acid biosynthesis in the protozoan Crithidia fasciculata” (J Med Chem, 1988).

How the values were obtained:
Type in all cases: functional, organism-based
Crithidia fasciculata [1] = test: Inhibition of dihydrosterculate synthesis in Crithidia fasciculata; No inhibition
Outline: (§1)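 C. fasciculata (about 1 × 10⁷ organisms) was inoculated into 50 mL growth medium containing the analogue, using duplicate flasks at 3–6 concentrations plus duplicate untreated controls. Cultures were shaken at 25 °C until controls reached 6 × 10⁷ to 9 × 10⁷ organisms/mL. Harvested cells gave free fatty acids, which were converted to methyl esters. Dihydrosterculate was measured as % of total fatty acids by capillary GC-FID on BP1 and Supelcowax 10 columns.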

Crithidia fasciculata [2] = test: The compound was tested for 50% growth inhibition against Crithidia fasciculata; No inhibition
Outline: (§2)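 Cultures were set up in 50 mL growth medium with the analogue added and inoculated with about 1 × 10⁷ C. fasciculata. Duplicate flasks were run at each of 3–6 concentrations, with duplicate controls. Flasks were shaken at 25 °C, and growth was followed as absorbance change at 535 nm against uninoculated medium (1.0 = 7 × 10⁷ organisms/mL). Runs ended when controls reached 6 × 10⁷ to 9 × 10⁷ organisms/mL.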

Crithidia fasciculata [3] = test: Inhibition of dihydrosterculate synthesis in Crithidia fasciculata.; conditions: read-out: I50; outline: as §1
Crithidia fasciculata [4] = test: The compound was tested for 50% growth inhibition against Crithidia fasciculata; conditions: read-out: I50; outline: as §2

SMILES | I50 (Crithidia fasciculata [1]) | I50 (Crithidia fasciculata [2]) | IC50 (Crithidia fasciculata [3]) | IC50 (Crithidia fasciculata [4])
CCCCCCCCCCCCCCCCCC(=O)NCC(O)CO (centres undefined) | Not Active | Not Active | – | –
CCCCCCCCSCCCCCCCCC(=O)O | – | – | 4 µM | 10 µM
CCCCCCCCCCSCCCCCCC(=O)O | – | – | 0.4 µM | 0.8 µM
CCCCCCCCCSCCCCCCCC(=O)O | – | – | 0.9 µM | > 100 µM
CCCCCCCCCCCCCCCCCC(=O)O [STEARIC ACID] | Not Active | – | – | –
CCCCCCCSCCCCCCCCCC(=O)O | – | – | 3 µM | 3 µM
CCCCCCCCC[S+]([O-])CCCCCCCC(=O)O (centres undefined) | Not Active | – | – | > 100 µM
CCCCCCCC[S+]([O-])CCCCCCCCC(=O)O (centres undefined) | Not Active | – | – | > 100 µM
CCCCCCCCCSCCCCCCCC(=O)NCC(O)CO (centres undefined) | – | – | 8 µM | > 100 µM
CCCCCCCCSCCCCCCCCC(=O)NCC(O)CO (centres undefined) | – | – | 12 µM | 17 µM
